Screens: PubChem BioAssay, The Scripps Research Institute Molecular Screening Center
UHRF1 binding – blocks human UHRF1 binding to methylated DNA | UHRF1 binding to methylated oligo, TR-FRET | inhibition, % at 4.4 µM | hit rate 0.75% among 370,000 | AID 687016; in the data active = inhibition above about 21%;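 note: UHRF1 SRA domain binding a hemimethylated CpG hairpin DNA probe; 0% = median of test compound wells and 100% = reference inhibitor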
TDP2 inh – TDP2 (human) inhibition, absorbance primary screen | recombinant TDP2, T5PNP hydrolysis, p-nitrophenol absorbance 415 nm | inhibition, % at 12.8 µM | O95551 | AID 720702 | hit rate 0.34% among 370,000;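 active = inhibition above the mean of all tested compounds plus 3 SD, set per campaign, cut at about 25% in these data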;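 note: 0% = DMSO with enzyme and 100% = buffer with substrate but no TDP2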
Target sequence (O95551 whole entry, looked up): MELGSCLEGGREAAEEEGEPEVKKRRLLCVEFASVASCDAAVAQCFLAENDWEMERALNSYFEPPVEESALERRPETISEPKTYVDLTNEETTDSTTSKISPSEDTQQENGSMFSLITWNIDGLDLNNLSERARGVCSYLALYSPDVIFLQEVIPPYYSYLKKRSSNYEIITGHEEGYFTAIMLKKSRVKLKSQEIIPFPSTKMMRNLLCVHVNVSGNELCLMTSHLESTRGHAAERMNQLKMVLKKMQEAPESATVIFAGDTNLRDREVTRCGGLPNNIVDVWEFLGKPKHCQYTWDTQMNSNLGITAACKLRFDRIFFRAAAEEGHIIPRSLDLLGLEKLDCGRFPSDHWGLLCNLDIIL
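Test system: human TDP2 enzyme; Input: 120 nM TDP2 per well; Buffer or medium: Mg2+-containing Tris-HCl buffer, pH 7.5; Reagent: 5 mM T5PNP; Dosing: 12.8 µM single point, 1% DMSO; Incubation: reaction 2 h, 37 °C; Detection: p-Nitrophenol epi absorbance; Read-out: % inhibition relative to enzyme-containing and enzyme-free wells; Replicates: single well per compound.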
LEDGF integ inh – blocks HIV-1 LEDGF/p75-dependent DNA integration. TR-FRET IN-LEDGF/p75 DNA integration, Eu/Cy5. inhibition, % at 3.7 µM. hit rate 0.64% among 370,000. AID 743269;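 active = inhibition above the screen-wide mean plus 3 SD, cut at about 13% in these data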;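 note: signal is the Cy5 over europium emission ratio at 671 and 618 nm; 0% = plate median of compound wells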
MBD2 DNA inh – inhibitors of human MBD2 binding to methylated oligonucleotide; Q9UBB5; TR-FRET; inhibition, % at 4.4 µM; hit rate 0.31% among 370,000; in the data active = inhibition above about 13%
Numbers without * were called inactive. Only some compounds are listed: those with a hit (about 1.6% of all), similar ones and a draw of the others.

SMILES | UHRF1 binding | TDP2 inh | LEDGF integ inh | MBD2 DNA inh
COc1ccc(NC(=O)CN(C)C(=O)c2cc(-c3ccco3)nc3ccccc23)cc1 | 29* | 2 | 11 | 12
Cc1cc(Br)cn2c(Cc3ccccc3C(F)(F)F)c(-c3ccccc3)nc12 | 7 | 3 | -1 | -1
CCCC(=O)N/C(N)=N/c1nc(C)c2ccccc2n1 | 34* | -12 | -3 | -1
CC(=O)c1c(C)oc2ccc(NS(=O)(=O)c3ccc(O)c(C(=O)O)c3)cc12 | 4 | -9 | 1 | 2
C=C(C)CCC(C)N1CCC(n2nccc2NC(=O)CCCc2ccccc2)CC1 (stereo not drawn) | 21* | 6 | 1 | 2
O=C1NN(c2ccc(Cl)cc2)C(=O)/C1=C\c1ccc(-c2cccc(C(=O)O)c2)o1 | 28* | -5 | 0 | 5
CCN1CCCCC(NC(=O)c2ccccc2C)C1=O (stereo not drawn) | -1 | -5 | 6 | 1
COC(=O)C1CN(Cc2ccc(OC)cc2)CCS(=O)(=O)N1Cc1ccc(OC)cc1 (stereo not drawn) | 0 | 1 | 0 | 2
Cc1ccc(S(=O)(=O)NCC(=O)OCC(=O)Nc2ccc(C)c(S(=O)(=O)N3CCOCC3)c2)cc1 | 2 | -15 | 6 | -4
COc1cccc(Nc2nc(C(N)C(C)C)cs2)n1 (stereo not drawn) | 3 | -3 | 1 | 6
C[C@H](O)[C@@H]1CN2CCc3c([nH]c4cccc(-c5ccccc5)c34)[C@@H]2C[C@@H]1N(C)C(=O)C1CCCCC1 | -3 | -12 | 3 | -5
COc1ccccc1N(CC(O)Cn1c2ccccc2c2ccccc21)S(=O)(=O)c1ccccc1 (stereo not drawn) | 21* | 0 | 0 | 7
COC(=O)N1C[C@H](O)[C@H](O)C[C@@H]1c1ccccc1Br | 2 | -1 | 3 | -2
COc1cc(/C=N/NC(=O)CC2C(=O)NN=C2C)ccc1O (stereo not drawn) | -2 | -1 | 74* | 0
COCC(=O)N(Cc1ccccc1)c1ccccc1C(=O)Nc1cc(OC)ccc1OC | 3 | -4 | -4 | 1
COc1cccc(C(=O)n2ccc3ccc(-c4ccc5ccn(Cc6ccccc6)c5c4)cc32)c1 | -5 | -6 | 7 | -3
Cc1[nH]c2ccccc2c1/C=N/NC(=O)c1cc(C(C)C)[nH]n1 | 25* | 8 | -3 | 2
O=C(N1CCC(C(O)(c2ccccc2)c2ccccc2)CC1)n1ncc(C(O)(c2ccccc2)c2ccccc2)n1 | 0 | 8 | -1 | 1
O=C(NC1CCCc2c1cnn2-c1ccc(F)cc1F)c1cccs1 (stereo not drawn) | 0 | 11 | -1 | -2
O=C(Nc1ccnn1C1CCN(C(=O)c2ccccc2C(F)(F)F)CC1)C1CC1 | 4 | -2 | 14* | 0
CC(C)CNC(=S)N1CCC(NC(=O)c2ccco2)CC1 | 23* | -3 | -4 | 2
CN(C)S(=O)(=O)c1ccc(Cl)c(C(=O)Nc2nc3ccccc3[nH]2)c1 | 39* | 3 | -2 | 2
COC(=O)[C@]12CCCCC=C1N(Cc1ccc(OC)cc1)C(=O)[C@@H]2CC(=O)N1CCN(C(=O)C2CC2)CC1 | 1 | -11 | 4 | -6
Fc1cccc(Cc2c(C3CCCCC3)nc3c4ccccc4ccn23)c1 | 25* | 9 | -5 | 11
CCN(C(=O)C1CCCN1S(=O)(=O)c1cccnc1)c1ccccc1 (stereo not drawn) | 5 | -2 | 6 | -1
SMILES | UHRF1 binding | TDP2 inh | LEDGF integ inh | MBD2 DNA inh
CC1NC(=O)NC1CCCCCC(=O)NCCc1ccccc1 (stereo not drawn) | 2 | 7 | 78* | -1
COc1cccc(-c2nn(-c3ccccc3)cc2C(=O)NCC(=O)O)c1 | 22* | 6 | 2 | 8
CC(=O)c1ccc(S(=O)(=O)N2CCn3cccc3C2C)cc1 (stereo not drawn) | 0 | 11 | 0 | 5
COc1cccc(C2=CC(=O)C[C@H](c3ccc(F)cc3)C2)c1 | -2 | 0 | 1 | 5
Clc1ccc(N2CCN(Cc3c[nH]c4ncccc34)CC2)cc1 | 23* | -5 | -1 | -3
O=C(O)c1ccc(NS(=O)(=O)c2ccc3c(c2)C(=O)c2ccccc2C3=O)cc1 | -3 | 11 | 1 | -7
O=C1NC(=S)SC1=Cc1ccccc1Cl | -3 | -8 | 5 | 5
Cc1c(C(=O)Nc2ccc(F)c(F)c2)oc2ccc(S(=O)(=O)N3CCCCC3)cc12 | 23* | -10 | -3 | 4
Cc1ccc(S(=O)(=O)N(C)CC(=O)NNC(=O)CCNS(=O)(=O)c2cccc(C)c2)cc1 | 34* | 5 | -3 | 2
CCOC(=O)N1CCC(N2C(=O)c3ccccc3C2Nc2ccc3c(C)cc(=O)oc3c2)CC1 (stereo not drawn) | 33* | -1 | -1 | 1
C=CCN1C[C@@H](COCc2ccccc2)Oc2cccc(F)c2S1(=O)=O | -3 | 1 | 0 | 0
CC[n+]1c(/C=C/C=C/N(C(C)=O)c2ccccc2)sc2ccccc21 | -20 | 5 | 17* | -8
O=C1OC(c2ccc(Br)cc2)=N/C1=C\c1ccco1 | 3 | 4 | 10 | -7
CCC[C@H]1[C@H](N)CC[C@@]23CCCN2C(=O)CCC[C@@H]13 | 1 | -8 | 4 | -1
O=C(NC1CCCC1)N1CCC(c2nc3ccc(Cl)cc3[nH]2)CC1 | -4 | 8 | -1 | -2
CCN(C1CCCCC1)S(=O)(=O)c1ccc(OC)c(C)c1 | 24* | 5 | -1 | 8
CN1CC=C(c2ccc(C(F)(F)F)cc2)N(c2ccccc2)C1=O | 0 | 2 | 1 | 5
COc1cc(OC)nc(Oc2ccccc2C=O)n1 | -6 | 6 | 5 | -1
CCCCC(=O)/C=C/n1c(=S)oc2ccccc21 | 23* | 3 | -2 | 8
COc1cc(/C=C2\CC/C(=C\c3cc(OC)c(O)c(OC)c3)C2=O)cc(OC)c1O | -3 | 5 | 34* | 1
Cc1cc(C)c(S(=O)(=O)/N=C2\C=C(Nc3ccc(C(=O)O)cc3)C(=O)c3ccccc32)c(C)c1 | 8 | 84* | 43* | -3
O=C(Nc1ccccc1C(F)(F)F)NC1(C(=O)N2CCOCC2)CCCCC1 | 34* | 3 | 25* | 16*
C[C@H](O)[C@@H]1CN2CCc3c([nH]c4ccccc34)[C@@H]2C[C@@H]1N(C)C(=O)Nc1cccc2ccccc12 | -9 | 13 | 4 | -9
O=C(Nc1cccc2nsnc12)c1cccnc1 | 55* | 0 | -4 | 1
O=C(CSc1nnc(COc2ccccc2)n1-c1ccccc1)Nc1ccc2c(c1)OCCO2 | 1 | 2 | 0 | 2
CCCN(CCC)Cc1cc(=O)oc2cc3c(cc12)CCC3 | 31* | 0 | -1 | -6
Cc1[nH]c2ccccc2c1/C=N/NC(=O)c1cccc(F)c1 | -1 | -7 | -6 | -1
